Reference: ChEMBL document CHEMBL3232914, “Ultrasound promoted one pot synthesis of novel fluorescent triazolyl spirocyclic oxindoles using DBU based task specific ionic liquids and their antimicrobial activity” (2014)
Values after ≈ are worked out from the molar mass of the structure shown. Active and inactive are the calls of the source. The rule behind the calls is not given here.

Tests used:
Staphylococcus aureus [1] = test: Antibacterial activity against Staphylococcus aureus MTCC 96 assessed as growth inhibition at 4 mg/mL after 24 hrs by agar well diffusion method; format: functional; details: MTCC 96, 24 h, read-out: DIZ
How it was run: (§1)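 Agar wells 8 mm in diameter. The read-out is the diameter of the growth inhibition zone in mm, including the well, given as the mean of three replicates.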

Bacillus subtilis [2] = test: Antibacterial activity against Bacillus subtilis MTCC 121 assessed as growth inhibition at 4 mg/mL after 24 hrs by agar well diffusion method; format: functional; details: MTCC 121, 24 h, read-out: DIZ; how it was run: as §1
Escherichia coli = test: Antibacterial activity against Escherichia coli MTCC 1652 assessed as growth inhibition at 4 mg/mL after 24 hrs by agar well diffusion method; format: functional, organism-based
How it was run: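 Agar well diffusion with 8 mm wells. The inhibition zone diameter is reported in mm, with the well diameter included. Values are means of three replicates.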

Staphylococcus aureus [3] = test: Antibacterial activity against Staphylococcus aureus MTCC 96 assessed as growth inhibition after 24 hrs by macrodilution tube method; format: functional; details: MTCC 96, 24 h
Bacillus subtilis [4] = test: Antibacterial activity against Bacillus subtilis MTCC 121 assessed as growth inhibition after 24 hrs by macrodilution tube method; format: functional; details: MTCC 121, 24 h
Staphylococcus aureus [5] = test: Bactericidal activity against Staphylococcus aureus MTCC 96 after 24 hrs; format: functional; details: MTCC 96, 24 h
Bacillus subtilis [6] = test: Bactericidal activity against Bacillus subtilis MTCC 121 after 24 hrs; format: functional; details: MTCC 121, 24 h
Candida albicans [7] = test: Antifungal activity against Candida albicans MTCC 227 assessed as growth inhibition at 4 mg/mL after 24 hrs by agar well diffusion method; format: functional; details: MTCC 227, 24 h, read-out: DIZ; how it was run: as §1
Saccharomyces cerevisiae [8] = test: Antifungal activity against Saccharomyces cerevisiae MTCC 170 assessed as growth inhibition at 4 mg/mL after 24 hrs by agar well diffusion method; format: functional; details: MTCC 170, 24 h, read-out: DIZ; how it was run: as §1
Candida albicans [9] = test: Antifungal activity against Candida albicans MTCC 227 assessed as growth inhibition by macrodilution tube method; format: functional
How it was run: (§2)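 The MIC against the yeasts was determined with amphotericin-B as the reference standard drug.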

Saccharomyces cerevisiae [10] = test: Antifungal activity against Saccharomyces cerevisiae MTCC 170 assessed as growth inhibition by macrodilution tube method; format: functional; how it was run: as §2
Pseudomonas aeruginosa = details: MTCC 741, 4 mg/mL

Structure (SMILES) | zone of inhibition at 4000 µg/mL (Staphylococcus aureus [1]) [mm] | zone of inhibition at 4000 µg/mL (Bacillus subtilis [2]) [mm] | diameter of the inhibition zone (DIZ) (Escherichia coli) | MIC (Staphylococcus aureus [3]) [µg/mL] | MIC (Bacillus subtilis [4]) [µg/mL] | MBC (Staphylococcus aureus [5]) [µg/mL] | MBC (Bacillus subtilis [6]) [µg/mL] | zone of inhibition at 4000 µg/mL (Candida albicans [7]) [mm] | zone of inhibition at 4000 µg/mL (Saccharomyces cerevisiae [8]) [mm] | MIC (Candida albicans [9]) [µg/mL] | MIC (Saccharomyces cerevisiae [10]) [µg/mL] | DIZ (Pseudomonas aeruginosa)
CC1(C)CC(=O)C2=C(C1)OC(N)=C(C#N)C21C(=O)N(Cc2cn(-c3ccc([N+](=O)[O-])cc3)nn2)c2ccccc21 (stereo not given) | 16.6 | 17.3 | inactive | 128 (≈ 238 µM) | 128 (≈ 238 µM) | 128 (≈ 238 µM) | 256 (≈ 476 µM) | 14.3 | 15.3 | 256 (≈ 476 µM) | 256 (≈ 476 µM) | inactive
CC1(C)CC(=O)C2=C(C1)OC(N)=C(C#N)C21C(=O)N(Cc2cn(-c3ccc(F)c(Cl)c3)nn2)c2ccccc21 (stereo not given) | 19.6 | 21.3 | inactive | 64 (≈ 117 µM) | 32 (≈ 58.7 µM) | 128 (≈ 235 µM) | 128 (≈ 235 µM) | 13.6 | 14.3 | 256 (≈ 470 µM) | 256 (≈ 470 µM) | inactive
CC1(C)CC(=O)C2=C(C1)OC(N)=C(C#N)C21C(=O)N(Cc2cn(-c3ccc(Br)cc3)nn2)c2ccccc21 (stereo not given) | 19.3 | 22.2 | inactive | 32 (≈ 56 µM) | 16 (≈ 28 µM) | 128 (≈ 224 µM) | 64 (≈ 112 µM) | 13.3 | 14.6 | 512 (≈ 896 µM) | 128 (≈ 224 µM) | inactive
Cc1ccc(-n2cc(CN3C(=O)C4(C(C#N)=C(N)OC5=C4C(=O)CC(C)(C)C5)c4ccccc43)nn2)cc1 (stereo not given) | 14.3 | 15.6 | inactive | 128 (≈ 253 µM) | 32 (≈ 63.2 µM) | 256 (≈ 505 µM) | 256 (≈ 505 µM) | 12.6 | 14 | 512 (≈ 1010 µM) | 256 (≈ 505 µM) | inactive
CC1(C)CC(=O)C2=C(C1)OC(N)=C(C#N)C21C(=O)N(Cc2cn(-c3cccc(Cl)c3)nn2)c2ccccc21 (stereo not given) | 19.3 | 20.6 | inactive | 64 (≈ 121 µM) | 32 (≈ 60.7 µM) | 128 (≈ 243 µM) | 128 (≈ 243 µM) | 12.3 | 13.6 | 512 (≈ 972 µM) | 256 (≈ 486 µM) | inactive
Cn1c2c(c(=O)n(C)c1=O)C1(C(=O)N(Cc3cn(-c4ccc([N+](=O)[O-])cc4)nn3)c3ccccc31)C(C#N)=C(N)O2 (stereo not given) | 15.3 | 18.6 | inactive | 128 (≈ 231 µM) | 64 (≈ 116 µM) | 512 (≈ 925 µM) | 128 (≈ 231 µM) | 12.6 | 13.6 | 512 (≈ 925 µM) | 512 (≈ 925 µM) | inactive
COc1ccc(-n2cc(CN3C(=O)C4(C(C#N)=C(N)OC5=C4C(=O)CCC5)c4ccccc43)nn2)cc1 (stereo not given) | 14 | 15.6 | inactive | 64 (≈ 129 µM) | 32 (≈ 64.7 µM) | 512 (≈ 1040 µM) | 128 (≈ 259 µM) | 16 | 16.3 | 128 (≈ 259 µM) | 64 (≈ 129 µM) | inactive
COc1ccc(-n2cc(CN3C(=O)C4(C(C#N)=C(N)OC5=C4C(=O)CC(C)(C)C5)c4ccccc43)nn2)cc1 (stereo not given) | 15.6 | 17.3 | inactive | 128 (≈ 245 µM) | 128 (≈ 245 µM) | 256 (≈ 490 µM) | 256 (≈ 490 µM) | 16.6 | 15.6 | 128 (≈ 245 µM) | 64 (≈ 122 µM) | inactive
N#CC1=C(N)OC2=C(C(=O)CCC2)C12C(=O)N(Cc1cn(-c3ccc([N+](=O)[O-])cc3)nn1)c1ccccc12 (stereo not given) | 17.6 | 18.6 | inactive | 128 (≈ 251 µM) | 128 (≈ 251 µM) | 256 (≈ 502 µM) | 256 (≈ 502 µM) | 12.3 | 13.6 | 512 (≈ 1000 µM) | 256 (≈ 502 µM) | inactive
CC1(C)CC(=O)C2=C(C1)OC(N)=C(C#N)C21C(=O)N(Cc2cn(-c3ccccc3)nn2)c2ccccc21 (stereo not given) | 14.6 | 16.3 | inactive | 128 (≈ 260 µM) | 128 (≈ 260 µM) | 128 (≈ 260 µM) | 256 (≈ 520 µM) | 13.3 | 14.3 | 256 (≈ 520 µM) | 256 (≈ 520 µM) | inactive
Cn1c2c(c(=O)n(C)c1=O)C1(C(=O)N(Cc3cn(-c4ccc(Br)cc4)nn3)c3ccccc31)C(C#N)=C(N)O2 (stereo not given) | 20.6 | 22.3 | inactive | 32 (≈ 54.5 µM) | 16 (≈ 27.2 µM) | 64 (≈ 109 µM) | 64 (≈ 109 µM) | 13.3 | 15.3 | 256 (≈ 436 µM) | 128 (≈ 218 µM) | inactive
Cc1ccc(-n2cc(CN3C(=O)C4(C(C#N)=C(N)OC5=C4C(=O)CCC5)c4ccccc43)nn2)cc1 (stereo not given) | 13.6 | 16.3 | inactive | 256 (≈ 535 µM) | 128 (≈ 267 µM) | 512 (≈ 1070 µM) | 128 (≈ 267 µM) | 14.3 | 15.6 | 128 (≈ 267 µM) | 128 (≈ 267 µM) | inactive
COc1ccc(-n2cc(CN3C(=O)C4(C(C#N)=C(N)Oc5c4c(=O)n(C)c(=O)n5C)c4ccccc43)nn2)cc1 (stereo not given) | 15.3 | 17.6 | inactive | 256 (≈ 475 µM) | 128 (≈ 238 µM) | 512 (≈ 951 µM) | 256 (≈ 475 µM) | 14.6 | 17.6 | 128 (≈ 238 µM) | 64 (≈ 119 µM) | inactive
C[C@@H]1[C@H](O)[C@@H](C)/C=C/C=C/C=C/C=C/C=C/C=C/C=C/[C@H](O[C@@H]2O[C@H](C)[C@@H](O)[C@H](N)[C@@H]2O)C[C@@H]2O[C@](O)(C[C@@H](O)C[C@@H](O)[C@H](O)CC[C@@H](O)C[C@@H](O)CC(=O)O[C@H]1C)C[C@H](O)[C@H]2C(=O)O [AMPHOTERICIN B] |  |  |  |  |  |  |  | 17.6 | 18.3 | 100 (≈ 108 µM) | 100 (≈ 108 µM) | 
